Test [1] can be described thus: Inhibition of Trypanosoma brucei recombinant PTR1. In short, it runs like this: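 Recombinant enzyme stored at 15 mg mL^-1 in 50 mM Tris-HCl, 250 mM NaCl, 20% glycerol, pH 7.5. Substrate was H2B, prepared as a 10 mM stock in 0.1 M NaOH. Compound stocks were 100 mM in DMSO. IC50 came from dose–response plots fitted with Morrison's tight-binding equation. Ki was calculated from IC50 assuming competitive inhibition.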

Test [2] deals with T1, Pteridine reductase 1 (Leishmania major, UniProt Q01782).
T1 sequence (Q01782 whole entry): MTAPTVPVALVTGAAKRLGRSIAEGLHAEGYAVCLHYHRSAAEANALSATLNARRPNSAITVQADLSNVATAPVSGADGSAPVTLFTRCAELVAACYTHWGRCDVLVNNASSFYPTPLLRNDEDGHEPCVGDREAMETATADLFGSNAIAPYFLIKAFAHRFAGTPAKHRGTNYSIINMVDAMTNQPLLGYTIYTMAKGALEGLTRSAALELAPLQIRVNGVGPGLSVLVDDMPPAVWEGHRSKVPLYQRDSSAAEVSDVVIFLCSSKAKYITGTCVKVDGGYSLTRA
The test is described as follows: Inhibition of Leishmania major recombinant PTR1. An outline of the steps: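 Recombinant L. major PTR1, stored at 15 mg mL^-1 (stock) in 50 mM Tris-HCl, 250 mM NaCl, 20% glycerol, pH 7.5. Substrate was H2B, with a 10 mM stock in 0.1 M NaOH. Compound stocks were 100 mM in DMSO. IC50 came from dose–response fits corrected with Morrison's tight-binding equation. Ki was calculated from IC50 using the competitive-inhibition equation.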

Test [3] has as its system Trypanosoma brucei brucei. The test is described as follows: Antitrypanosomal activity against Trypanosoma brucei brucei Lister 427 blood stream form by Alamar blue assay. Type of test: functional. The note with it: read-out: ED50 (the source's name). In short, it runs like this: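 Bloodstream-form Lister 427 grown at 37 °C, 5% CO2 in HMI-9 with neomycin pressure (T7 polymerase and tetracycline repressor lines), fetal calf serum 10%, folate not reduced. Exposed to increasing inhibitor concentrations. Viability read by Alamar blue. ED50 taken from dose–response plots. Three separate determinations, each in quadruplicate (n = 12).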
For orientation: The colour change of resazurin is a common sign of viable cells or microbes.

Consider 19 molecules from ChEMBL document CHEMBL1156764, “Structure-based design of pteridine reductase inhibitors targeting African sleeping sickness and the leishmaniases” (J Med Chem, 2010).

Structures are written as SMILES. pEC50, pKi: −log10 of the molar value.

In the case of `Nc1nc2[nH]ccc2c(=S)[nH]1`, the pKi is less than 4.46 in test [1] and less than 4.57 in test [2]. On the same counts, the results for `Nc1cc(NC2CC2)nc(N)n1` are less than 4.46 and less than 4.57. On the same counts, the results for `Nc1cc(N)nc(N)n1` are less than 4.46 and less than 4.57. On the same counts, the results for `Nc1cc(SCc2ccccc2)nc(N)n1` are 5.49 and 6.22. Take `N#Cc1c(-c2ccc3c(c2)OCO3)[nH]c2nc(N)[nH]c(=O)c12`: the figures for the pKi in test [1] and in test [2] were 6.40 and 5.59, respectively. For the same molecule, the pEC50 in test [3] is 3.91.

`N#Cc1c(-c2ccccc2)[nH]c2nc(N)[nH]c(=O)c12`: the pKi in test [1] is 6.15; in test [2] it was less than 4.57. `Nc1nc2[nH]cc(CCc3ccccc3)c2c(=O)[nH]1`: in test [2], the negative logarithm of the Ki (pKi) is less than 4.57. As to `Cc1ccc(Sc2cc(N)nc(N)n2)cc1`, the pKi is 5.27 in test [1] and 4.57 in test [2].

Regarding `CC(C)c1nc2nc(N)nc(N)c2nc1C(C)C`, the pKi in test [1] is 5.48; in test [2], 6.62. Regarding `N#Cc1c(Br)[nH]c2nc(N)[nH]c(=O)c12`, the negative-log Ki (pKi) in test [1] is 5.41; in test [2], less than 4.57.

As for `CC1=Nc2c(N)nc(N)nc2NC1(C)C`, the figures for the negative logarithm of the Ki (pKi) in test [1] and in test [2] were less than 4.46 and 4.92, respectively. Regarding `COc1ccc(-c2[nH]c3nc(N)[nH]c(=O)c3c2C#N)cc1`, the pKi in test [1] is 6.44; in test [2] it was 5.47. Besides, the pEC50 in test [3] is 3.56.

`COc1ccc(CSc2cc(N)nc(N)n2)cc1`: the pKi is 4.74 in test [1] and 5.57 in test [2].

`N#Cc1c(-c2cccc(C=O)c2)[nH]c2nc(N)[nH]c(=O)c12`: the negative logarithm of the Ki (pKi) is 6.54 in test [1] and 5.38 in test [2]. Turning to `Nc1nc2c(c(=O)[nH]1)CC=N2` [7-DEAZAGUANINE], in test [1], the pKi is less than 4.46. For the molecule `CCc1ccc(-c2[nH]c3nc(N)[nH]c(=O)c3c2C#N)cc1`, the pKi was 6.30 in test [1] and 4.79 in test [2]. Regarding `N#Cc1c[nH]c2nc(N)[nH]c(=O)c12`, the pKi was 5.24 in test [1] and less than 4.57 in test [2]. `CCc1nc(N)nc(N)c1-c1ccc(Cl)cc1` [PYRIMETHAMINE]: the pEC50 in test [3] is 4.58. Consider `Nc1nc(N)c2nc(-c3ccccc3)c(N)nc2n1`, for which the negative-log Ki (pKi) in test [1] was 5.92; in test [2], 5.47.

One may read the pKi as the Ki on a negative log10 scale, so that one unit is a factor of ten.
